High-throughput results: PubChem BioAssay, several laboratories
Compounds with a hit are over-represented: about 3.7% of the library has one in this group of screens.
MPTP inh = blocks calcium-induced mitochondrial swelling. isolated mouse mitochondria, Ca2+ swelling absorbance, 30 min. inhibition, % at 10 µM. actives 1.4% (n = 360,000). AID 602449;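 active means inhibition of 50% or more, scaled per plate between neutral and stimulator controls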;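 further: 0% = DMSO wells given calcium and 100% = 1 mM EGTA wells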
procasp7 counter = counter-screen: procaspase-7 (human) activation. recombinant procaspase-7, Ac-DEVD-pNA absorbance 405 nm; D23A/D198A/D206A triple mutant, cannot self-cleave; scale: DMSO 0, 5 µM enzyme 100. actives 0.093% (n = 330,000). activation, % at 8.5 µM;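 active means percent activation above the screen-wide mean plus 3 SD, cut at about 25% in these data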
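Assay system: Uncleavable procaspase-7 mutant enzyme | Input: 2 µM procaspase-7 mutant as dispensed | Timing: 1 h compound preincubation, 2 h substrate cleavage, 25 °C | Repeats: One well per compound | Control set: DMSO wells as 0%, DMSO with 5 µM added PC-7 as 100% | Technique: Epi-absorbance of released pNA at 405 nm, two timepoints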
GRIN3A LBD mod = modulators (binders) of human NR3A ligand-binding domain. actives 2.5% (n = 340,000). Tm shift relative to glycine control, % at 25 µM. AID 1259313. NR3A LBD differential scanning fluorimetry, Tm shift; 0% = protein alone, 100% = glycine-bound protein;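 active means melting temperature shift of at least 10% of the positive control shift, at one fixed dose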
aDG glyco up = alpha-DG glycosylation activation; Pro5-aDG cells, alpha-DG glycosylation AlphaScreen (IIH6); 0% Pro5, 100% B10-LARGE cell signal; activation, % at 10 µM; actives 0.22% (n = 360,000); AID 624168;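 active means activation of at least 8% versus controls, or a plate z-score of at least 8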;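 further: Pro5 are CHO cells carrying HIG-tagged alpha-DG that lacks glycosylation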
procasp3 activ = activators of human procaspase-3 | recombinant procaspase-3 D3A, Ac-DEVD-pNA absorbance 405 nm | actives 0.11% (n = 330,000) | P42574 | activation, % at 8.5 µM | AID 463141;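 active means activation above the mean of all tested compounds plus 3 SD, cut at about 21% in these data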;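 further: 0% = DMSO alone and 100% = DMSO wells spiked with extra 5 µM PC-3 D3A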
Target sequence (P42574 whole entry D9A/D28A/D175A): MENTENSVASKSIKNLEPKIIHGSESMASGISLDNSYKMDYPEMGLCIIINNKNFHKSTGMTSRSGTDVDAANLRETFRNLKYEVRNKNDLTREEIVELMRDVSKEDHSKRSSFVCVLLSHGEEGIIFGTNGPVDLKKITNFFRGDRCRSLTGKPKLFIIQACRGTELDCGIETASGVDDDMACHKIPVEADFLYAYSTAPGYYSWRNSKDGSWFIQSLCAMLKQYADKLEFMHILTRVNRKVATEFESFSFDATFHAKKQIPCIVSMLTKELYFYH
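material = Procaspase-3 D3A mutant | probe or stimulus = Ac-DEVD-pNA | compound = single dose, 8.5 µM nominal compound, 0.8% DMSO | timing = 1 h preincubation, 2 h reaction | measured by = 405 nm absorbance of p-nitroaniline, reads at 0 and 120 min | benchmarks = DMSO-only low control, 5 µM PC-3 D3A high control | repeats = singlicate, each compound tested once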
Rh123 counter = membrane potential counter-screen of mitochondrial pore inhibitors; shares compounds with MPTP inh; isolated mitochondria, Rhodamine 123 fluorescence; inhibition, % at 10 µM; actives 78% (n = 5,000); in the data active means inhibition above about 22%;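 further: 0% = DMSO vehicle and 100% = positive control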
MPTP swell DR = MPTP inhibition, dose response swelling confirmation. actives 58% (n = 780). shares compounds with MPTP inh. IC50, µM. AID 651561. isolated mitochondria swelling, absorbance; in the data active means IC50 below about 20 µM
MPTP counter DR = counter-screen for mitochondrial permeability transition pore inhibitors, dose response; shares compounds with MPTP inh; isolated mitochondria counterscreen, fluorescence read-out; IC50, µM; actives 49% (n = 780); in the data active means IC50 below about 80 µM
Starred values were filed as active, the others as inactive; i = inactive; / = not tested or not shown.

SMILES	MPTP inh	procasp7 counter	GRIN3A LBD mod	aDG glyco up	procasp3 activ	Rh123 counter	others
O=C1NC(=S)SC1=Cc1ccc(N(CCCl)CCCl)cc1	53*	/	4	1	/	67*
c1ccc(CCCN2CCN(CCOC(c3ccccc3)c3ccccc3)CC2)cc1	80*	1	-5	0	-1	-2
Fc1ccc(C(OCCN2CCN(CCCc3ccccc3)CC2)c2ccc(F)cc2)cc1	97*	6	3	1	0	3
O=C(Nc1ccc(Cl)cc1)OC1CN2CCC1CC2 (stereo unspecified)	78*	3	8	0	-6	93*
Fc1ccc(C(OCCN2CCCC2)c2ccc(F)cc2)cc1	-1	9	-3	0	7	/
CCc1ccc(CN2CCN(Cc3ccc(SC)cc3)CC2)cc1	56*	-1	0	1	-1	-7	MPTP swell DR=i;MPTP counter DR=45*
O=C(Nc1ccc(Cl)cc1)N1CC2CC(C1)c1cccc(=O)n1C2 (stereo unspecified)	60*	6	11*	0	4	103*
CCCCN1C(=O)/C(=C\c2ccco2)C(=O)N(CCc2ccccc2)C1=O	68*	-5	0	0	1	-6
COc1ccc2c(c1)[C@@]13CCC=C[C@H]1[C@@H](C2)NCC3	55*	-8	1	0	1	-6	MPTP swell DR=i;MPTP counter DR=>80
COc1cccc2c1cc([N+](=O)[O-])c1c(C(=O)O)cc3c(c12)OCO3	-3	/	0	0	/	/
O=C(C1CCCCC1)N1Cc2ccccc2-n2nncc2C1	0	/	/	0	/	/
O=C1NC(=O)N(Cc2ccccc2)C(=O)/C1=C\c1ccco1	1	-19	-2	0	-7	/
c1ccc2c(CNC3CCCCCC3)c[nH]c2c1	71*	-8	-1	0	-2	-6	MPTP swell DR=8.7*;MPTP counter DR=73*
CN(C)CCOc1ccc(/C(=C(/CCCl)c2ccccc2)c2ccccc2)cc1	106*	-4	-2	0	8	-16	MPTP swell DR=6.7*;MPTP counter DR=41*
O=C(Nc1cccc(Cl)c1)OC1CN2CCC1CC2 (stereo unspecified)	92*	2	42*	0	-7	88*
CN(C)CCOC(=O)c1cn(Cc2ccccc2)c2ccccc12	59*	8	-1	1	-1	-8	MPTP swell DR=18*;MPTP counter DR=>80
Cc1cccc(CCNCc2cc3cc(C)cc(C)c3[nH]c2=O)c1	-2	-21	2	0	-5	/
CN(C)C(=O)Oc1ccc(C(=O)c2ccccc2)cc1	-2	-4	-1	0	6	/
Cc1[nH]n(-c2ccccc2)c(=O)c1C(c1ccc([N+](=O)[O-])cc1)c1c(C)[nH]n(-c2ccccc2)c1=O	96*	1	8	0	0	76*
COP(=S)(OC)Oc1ccc(Sc2ccc(OP(=S)(OC)OC)cc2)cc1	50	/	-22	0	/	/
COCCOC(=O)c1c(C)oc2ccc(OC(=O)N(C)C)cc12	0	3	1	0	-6	/
Cn1nnc(CC[N+](C)(C)C)n1	0	6	1	0	2	/
Cc1cccc(CCNCc2cc3cccc(C)c3[nH]c2=O)c1	67*	/	-1	0	/	44*
O=C(Nc1ccccc1Cl)OC1CN2CCC1CC2 (stereo unspecified)	0	6	2	0	1	/
CSc1ccc(CN2CCN(c3ccccc3C)CC2)cc1	0	-2	3	0	5	/
O=c1ccc2cc3ccoc3c(O)c2o1	0	-8	1	0	1	/
N/C(=N\[N+](=O)[O-])N1CCN(C(=O)OC2CCCC2)CC1	1	2	0	0	-8	/
CCCCOC(=O)c1ccccc1C(=O)OCc1ccccc1	-1	-2	0	0	8	/
CCC(=O)c1cn(Cc2ccccc2)c2ccccc12	-1	3	-1	1	10	/
